Screens deposited in PubChem by Johns Hopkins Ion Channel Center.
A selection: hits, their analogues and other compounds. The true share with any hit is near 3.5%.
RGS4 inh – inhibitors of human RGS4 | HEK293 M3R/RGS4 inducible, Fluo-4 calcium flux; stronger effect = higher value; triggered by carbachol at its EC20 | P49798 | 0.45% of 310,000 active | B-score at 10 µM;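 active means B-score, a plate-corrected calcium signal, over three deviations above library mean, with baseline fluorescence within five deviations of library mean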;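 further: RGS4 expression induced by doxycycline in cells with stable M3 receptor; B-score is computed from the integrated fluorescence ratio over baseline after carbachol; higher B-score means a larger calcium signal and so more RGS4 inhibition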
Target sequence (P49798 whole entry, looked up): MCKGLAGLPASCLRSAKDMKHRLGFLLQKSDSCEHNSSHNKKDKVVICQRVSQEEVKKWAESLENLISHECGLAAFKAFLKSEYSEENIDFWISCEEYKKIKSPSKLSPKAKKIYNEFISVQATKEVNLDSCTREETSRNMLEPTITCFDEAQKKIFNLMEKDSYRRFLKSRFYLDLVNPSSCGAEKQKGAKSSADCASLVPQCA
MrgX1 allo act – human MrgX1 positive allosteric modulation, primary screen | Q96LB2 | MrgX1-HEK293, Fluo-4 calcium flux, FDSS; stronger effect = higher value | B-score at 10 µM | 0.63% of 310,000 active | AID 588675;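 active means plate-corrected calcium response at least 3 library SD above typical, normal starting fluorescence, not activating the receptor alone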;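 further: compound read alongside a low EC10 to EC30 dose of BAM8-22 agonist; peak minus trough fluorescence over baseline measured at the second addition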
Target sequence (Q96LB2 whole entry, looked up): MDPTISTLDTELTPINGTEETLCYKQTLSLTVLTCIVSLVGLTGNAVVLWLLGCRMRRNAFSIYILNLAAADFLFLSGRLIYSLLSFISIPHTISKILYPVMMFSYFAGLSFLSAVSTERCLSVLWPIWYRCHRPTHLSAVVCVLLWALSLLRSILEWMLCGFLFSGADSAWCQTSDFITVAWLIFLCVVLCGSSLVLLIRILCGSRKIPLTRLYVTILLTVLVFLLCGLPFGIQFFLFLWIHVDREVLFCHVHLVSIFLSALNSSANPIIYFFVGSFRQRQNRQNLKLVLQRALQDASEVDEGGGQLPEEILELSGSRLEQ
MrgX1 antag – blocks BAM8-22 activation of human MrgX1 receptor; MRGX1-HEK293 calcium flux, Fluo-4, BAM8-22 antagonism; stronger effect = lower value; Q96LB2; 1.3% of 310,000 active; B-score at 10 µM;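 active means calcium-response B-score plate-corrected more than 3 library SD below zero, starting fluorescence within 5 deviations, no agonist response on first addition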;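 further: peak minus trough fluorescence over baseline after final BAM8-22 challenge near maximal dose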
RGS4 act – RGS4 potentiation or activation; HEK293 M3R/inducible RGS4, carbachol calcium flux Fluo4; stronger effect = lower value; B-score at 10 µM; 0.92% of 310,000 active;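 active means B-score of the integrated calcium signal more than 4 SD below the library mean, with starting fluorescence not abnormally high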;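 further: negative B-score means reduced calcium response which marks RGS4 activation or potentiation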
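Assay system: HEK293 FlpIn-TREx cells, stable M3R, doxycycline-inducible RGS4 / Probe or stimulus: carbachol, ECmax concentration / Times: overnight RGS4 induction, 30 min dye load 37 °C, 20 min compound RT / Signal: kinetic calcium fluorescence imaging with Fluo4-AM dye, 2 µM / Measure: Agonist-evoked peak-minus-minimum fluorescence over baseline, integrated ratio, B score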
MrgX1 ag – agonists of human MrgX1 receptor | Q96LB2 | MrgX1-HEK293 cells, Fluo-4 calcium fluorescence, agonist mode; stronger effect = higher value | B-score at 10 µM | 0.44% of 310,000 active;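 active means calcium response B-score plate-corrected fluorescence ratio at least 3 library SD, with starting fluorescence B-score inside 5 SD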
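Assay system: stable human MrgX1 HEK293 cell line. Quantity: 15,000 cells per well. Schedule: cells plated overnight, dye loaded 0.5 h 37 °C, 0.5 h room temperature. Detection: Fluo-4 NW calcium-flux fluorescence, kinetic read. Read-out basis: peak-minus-minimum fluorescence over baseline, converted to B scores. Control set: positive and negative control wells on each plate.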
* marks the source's active call; other numbers are inactive results; i = inactive; / = not tested or not shown.

SMILES	RGS4 inh	MrgX1 allo act	MrgX1 antag	RGS4 act	MrgX1 ag
CC1(C)CC(=O)C(C(c2cc([N+](=O)[O-])ccc2Cl)C2C(=O)CC(C)(C)CC2=O)C(=O)C1	i	i	i	i	i
CC(=O)Nc1cccc(C(=O)/C=C/c2ccc(/C=C/C(=O)c3cccc(NC(C)=O)c3)cc2)c1	4.75*	i	i	i	i
CCNc1cc(N2CCN(S(=O)(=O)c3ccc4c(c3)CCCC4)CC2)ccc1[N+](=O)[O-]	i	i	-7.49*	i	i
Cc1ccc(C)c(NC(=O)CN(C)C(=O)c2cccc(S(=O)(=O)N3CCN(Cc4ccccc4)CC3)c2)c1	i	i	i	i	i
Cc1c(C(=O)NCc2ccccn2)oc2ccccc12	i	i	i	i	i
Cc1ccc(S(=O)(=O)NC(C(=O)Oc2ccc3ccc(=O)oc3c2)c2ccccc2)cc1 (stereo not given)	i	i	i	i	i
Oc1ccc2nnc3c(Br)cnn3c2c1	i	i	i	i	i
COc1ccc(N(CC(=O)NCc2ccccc2OC)S(=O)(=O)c2c(C)nn(C)c2C)cc1	i	i	-6.27*	i	i
CCN(CC)CCNC(=O)c1ccc(NC(=O)c2ccccc2-c2ccc(C(F)(F)F)cc2)cc1	i	i	i	-9.49*	i
CN(CC(=O)Nc1ccccc1Cl)C(=O)CCc1nc2ccccc2c(=O)[nH]1	i	i	i	i	i
O=C(NCc1ccncc1)c1ccc(Br)cc1	i	i	i	i	i
CC1CN(C)C(C)CC1OC(=O)C(c1ccccc1)c1ccccc1 (stereo not given)	i	i	i	-7.23*	i
CC(C)C[C@H](NC(=O)c1[nH]cnc1C(=O)N[C@@H](C)C(=O)OC(C)(C)C)C(=O)OC(C)(C)C	i	i	i	i	i
CCOC(=O)Cc1ncccc1C(=O)Nc1ccc(Oc2ccccc2)cc1	i	i	i	i	i
O=C1/C(=N/n2cnnc2)c2ccccc2N1Cc1ccccc1	i	i	i	i	44.6*
Cc1[nH]c2ccccc2c1SCc1n[nH]c(=S)n1C	i	i	i	i	i
COc1ccc2c(c1OC)C(=O)OC2Nc1nc(-c2cc3ccccc3oc2=O)cs1 (stereo not given)	i	i	i	i	i
Cc1ccc(CNC(=O)C2CCC(=O)N(C3CCCC3)C2)c(F)c1F (stereo not given)	i	i	i	i	i
O=C(Cc1ccc(Cl)cc1)NCCCNC(=O)c1cccnc1	i	i	i	i	i
CC(/C=N/NC(=O)CCn1nnc2ccccc21)=C\c1ccccc1	i	i	-7.66*	i	i
CC1=NN(c2ccccc2)C(=O)C1C(=O)c1ccc(Cl)cc1 (stereo not given)	i	i	i	i	32*
O=C1CC(c2ccc(Cl)cc2)CC(O)=C1C=NCc1ccc(Cl)c(Cl)c1 (stereo not given)	i	i	i	-7.95*	i
CCOc1ccc(/C=C/C(=O)c2c(O)cc(C)oc2=O)cc1	i	i	i	i	i
NC(N)=N/N=C/c1ccc(OCc2ccccc2Cl)cc1	i	i	i	-10.3*	i
COc1ccc(NC(=O)C(=O)NNC(=O)C(C)Oc2ccc(Cl)cc2Cl)cc1 (stereo not given)	i	i	-6.24*	i	i
SMILES	RGS4 inh	MrgX1 allo act	MrgX1 antag	RGS4 act	MrgX1 ag
CCN(CC)c1ccc(C=C2C(=O)OC(c3ccccc3)OC2=O)cc1 (stereo not given)	i	i	i	i	27.3*
O=C(/C=C/c1ccccc1)NC(=S)Nc1ccc2c3c(cccc13)CC2	i	i	-14.3*	i	i
CCOCCn1c(CC)nc2ccccc21	i	i	i	i	i
CCOc1ccc(NC(=O)CN(C)C(=O)c2cn(-c3ccc(F)cc3)nc2-c2cccc(OC)c2)cc1OCC	i	i	i	-7.2*	i
S=C(NCCc1ccccn1)Nc1ccc(Cl)c(Cl)c1	i	i	i	i	i
COc1ccc(-n2ncc(C(C)NS(=O)(=O)c3cccs3)c2C)cc1 (stereo not given)	i	i	i	i	i
COCCC(=O)Nc1ccc2c(c1)CN(C(=O)c1ccc(CSC)o1)CC2	i	i	i	i	i
CN(C)c1ccc2nc3ccc(=[N+](C)C)cc-3sc2c1	i	i	i	-7.55*	i
CCOC(=O)C(=Cc1ccc(F)cc1)C(=O)OCC	i	7.52*	i	i	i
COc1ccc(N/C=C2\C(=O)CCc3c2oc2cc(Cl)c(O)c(Cl)c32)cc1	i	i	-4.99*	i	i
O=C(Nn1cnnc1)c1ccccc1Cl	i	i	i	i	i
COc1ccc2oc(=O)cc(-c3cc4cccc(OC)c4o3)c2c1	i	i	i	i	i
OCCCCNCc1ccc(OCc2ccccc2Cl)cc1	i	i	i	-7.01*	i
Cc1nccn1-c1ccc(C=O)cc1	i	i	i	i	i
CN(C)NC(=S)NC1CC2CCC1C2 (stereo not given)	i	i	i	i	i
CC(C)[C@H](NC(=O)[C@H](CCCN=C(N)N)NC(=O)NC(Cc1ccccc1)C(=O)O)C(=O)NC(C=O)CCCN=C(N)N (stereo not given in full)	i	i	i	i	45.6*
CCOC(=O)c1ccc(NC(=O)COc2ccc(CNC3CCCCC3)cc2OC)cc1	i	i	i	-7.49*	i
COc1ccc(Cc2nc3ccc(C(=O)NC(C)Cc4ncccc4C)cc3o2)cc1OC (stereo not given)	i	i	i	-6.95*	i
NS(=O)(=O)c1ccc(CCNCc2ccccc2OCc2ccc(Cl)cc2)cc1	i	i	-7.22*	i	i
CSc1ccc(NC(=O)NCc2cccnc2)cc1	i	i	i	i	i
CC(C)N(C(=S)Nc1cccc(C(F)(F)F)c1)C(C)c1ccccn1 (stereo not given)	i	i	-9.46*	i	i
COC(=O)c1c(NC(=O)CC2SC(N)=NC2=O)sc2c1CCCC2 (stereo not given)	i	i	i	i	i
